Activity calls are given as the source filed them.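 Rule for the calls: active = compounds cutting cell ATP light whose fitted AC50 is at most double the top dose tried; inconclusive = flat moderate signal loss, or an unreliable curve fit; inactive = the rest.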

System in one assay: not listed separately
Kind of assay: ldlA[mSR-BI] cell viability loss – CellTiter-Glo luminescence, 24 h, dry powder, set 5, cytotoxicity control for SR-BI HDL uptake inhibitor project, dose response (AID 602126). The following applies: ldlA[mSR-BI] CHO cells viability, CellTiter-Glo ATP luminescence, 24 h; at 30 µM (top of the series). In outline: (§1)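 material = ldlA[mSR-BI] cells | quantity = 4,000 cells per well | times = 24 h compound exposure at 37 °C, then 10 min with detection reagent | signal = luminescence of cellular ATP via CellTiter-Glo luciferase reagent | read-out = IC50 of cell viability from ATP-dependent luminescence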
Take `C[C@H]1CN([C@@H](C)CO)C(=O)c2cc(NC(=O)Cc3cn(C)c4ccccc34)ccc2O[C@H]1CN(C)S(=O)(=O)c1ccc(F)cc1`: the activity change, negative = cytotoxicity is -19.8% (inactive).

Staying with this assay, now noted: ldlA[mSR-BI] CHO cells viability, CellTiter-Glo ATP luminescence, 24 h; at 35 µM (top of the series).
On to `COC(=O)N1CCc2cc(-c3csc(NC(=O)c4ccco4)n3)ccc21`, for which the activity change, negative = cytotoxicity was -18.6% (inactive). On the same count and under the same terms, next, `Nc1ccc(C(=O)Nc2ccc(-c3nc4ccc(NC(=O)c5ccc(N)cc5)cc4[nH]3)cc2)cc1`: -13.9% (inactive); `C[C@@H]1CN([C@H](C)CO)C(=O)c2cc(NC(=O)Cc3cn(C)c4ccccc34)ccc2O[C@H]1CN(C)S(=O)(=O)c1ccc(F)cc1`: -29.1% (inactive). `C[C@@H]1CN([C@H](C)CO)C(=O)c2cc(NC(=O)Cc3cn(C)c4ccccc34)ccc2O[C@H]1CN(C)S(=O)(=O)c1ccc(Cl)cc1`: the activity change, negative = cytotoxicity was -18.6% (inactive). Consider `CC(C)OCCCNC(=O)c1ccc(C2SCC(=O)N2Cc2ccco2)cc1` (stereo not given), for which the activity change, negative = cytotoxicity is -15.7% (inactive). `CCC(=O)N1CCc2cc(-c3coc(N)n3)ccc21`: the activity change, negative = cytotoxicity is 3.91% (inactive). Same read-out and setting: next, `CC(C(=O)NC1CCCC1)N(C(=O)Cn1nnc(-c2ccc3c(c2)OCO3)n1)C1CCOCC1` (stereo not given): -7.76% (inactive); `CC(C(=O)NC1CCCC1)N(C(=O)Cn1nnc(-c2ccc(F)cc2)n1)C1CCCCC1` (stereo not given): -24.9% (inactive); `C[C@H](CO)N1C[C@H](C)[C@H](CN(C)S(=O)(=O)c2ccc(F)cc2)Oc2ccc(NC(=O)Cc3ccccc3)cc2C1=O`: -6.53% (inactive). As to `CC(C(=O)NC1CCCC1)N(C(=O)Cn1nnc(-c2ccccc2F)n1)C1CCCCC1` (stereo not given), the activity change, negative = cytotoxicity was -27.4% (inactive). On to `CCCn1ccc2cc(-c3csc(NC(=O)c4ccco4)n3)ccc21`, for which the activity change, negative = cytotoxicity is -34.1% (inactive).

On to `C[C@H](CO)N1C[C@H](C)[C@H](CN(C)S(=O)(=O)c2ccc(F)cc2)Oc2ccc(NC(=O)CCC(F)(F)F)cc2C1=O`, for which the activity change, negative = cytotoxicity is -2.53% (inactive).

For the compound `Cc1cc(C(=O)C(C)OC(=O)C2=NNC(=O)CC2)c(C)n1-c1ccc(OC(F)F)cc1` (stereo not given), the activity change, negative = cytotoxicity is -26.5% (inactive).

In a further assay the test system is ldlA[mSR-BI] CHO cells viability, CellTiter-Glo ATP luminescence, 24 h. The description is as above.
Conditions: not given
In outline:
as §1
Regarding `C[C@@H]1CN([C@H](C)CO)C(=O)c2cc(NC(=O)Cc3cn(C)c4ccccc34)ccc2O[C@H]1CN(C)S(=O)(=O)c1ccc(Cl)cc1`, the AC50 was > 70 µM (inactive).

For the origin of these results see PubChem BioAssay AID602126 (Broad Institute, 2011).
